In brackets after ≈: the same amount, converted by molar mass.
How the values were obtained:
[1] = tested on: Toxoplasma gondii; test: Antiparasitic activity against Toxoplasma gondii 2F-1 expressing yellow fluorescent protein infected in HFF after 4 days; format: functional, organism-based; conditions: 2F-1, 96 h
[2] = tested on: Bacillus subtilis; test: Antibacterial activity against Bacillus subtilis; format: functional
[3] = tested on: HFF; test: Cytotoxicity against HFF after 48 hrs by MTS assay; format: cell-based; conditions: human
Procedure, shortened: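 Low-passage HFF seeded in 96-well plates and incubated 24h at 37 °C, then exposed to varying macrolide concentrations for 2 days; medium replaced with fresh medium plus MTS, 4h at 37 °C, absorbance 490 nm; CC50 = dose reducing viability by 50%.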

Structure (SMILES) | IC50 [1] | MIC [2] | CC50 [3]
C=CCO[C@]1(C)C[C@@H](C)CN(CC=C)[C@H](C)[C@@H](O)[C@](C)(O)[C@@H](CC)OC(=O)[C@H](C)[C@@H](O[C@H]2C[C@@](C)(OC)[C@@H](O)[C@H](C)O2)[C@H](C)[C@H]1O[C@@H]1O[C@H](C)C[C@H](N(C)C)[C@H]1O | 12 µM | 5 µM (≈ 4.08 µg/mL) | 38 µM
CC[C@H]1OC(=O)[C@H](C)[C@@H](O[C@H]2C[C@@](C)(OC)[C@@H](O)[C@H](C)O2)[C@H](C)[C@@H](O[C@@H]2O[C@H](C)C[C@H](N(C)C)[C@H]2O)[C@](C)(O)C[C@@H](C)/C(=N\OC)[C@H](C)[C@@H](O)[C@]1(C)O | 14 µM | 0.04 µM (≈ 0.0305 µg/mL) | 22 µM
CC[C@H]1OC(=O)[C@H](C)[C@@H](O[C@H]2C[C@@](C)(OC)[C@@H](O)[C@H](C)O2)[C@H](C)[C@@H](O[C@@H]2O[C@H](C)C[C@H](N(C)C)[C@H]2O)[C@](C)(O)C[C@@H](C)C(=O)[C@H](C)[C@@H](O)[C@]1(C)O [ERYTHROMYCIN] | 93 µM | 0.04 µM (≈ 0.0294 µg/mL) | 475 µM
CC[C@H]1OC(=O)[C@H](C)[C@@H](O[C@H]2C[C@@](C)(OC)[C@@H](O)[C@H](C)O2)[C@H](C)[C@@H](O[C@@H]2O[C@H](C)C[C@H](N(C)C)[C@H]2O)[C@](C)(OC)C[C@@H](C)CN[C@H](C)[C@@H](O)[C@]1(C)O | 106 µM | 2.5 µM (≈ 1.87 µg/mL) | 460 µM
CC[C@H]1OC(=O)[C@H](C)[C@@H](O[C@H]2C[C@@](C)(OC)[C@@H](O)[C@H](C)O2)[C@H](C)[C@@H](O[C@@H]2O[C@H](C)C[C@H](N(C)C)[C@H]2O)[C@](C)(OC)C[C@@H](C)C(=O)[C@H](C)[C@@H](O)[C@]1(C)O [CLARITHROMYCIN] | 31 µM | 0.04 µM (≈ 0.0299 µg/mL) | 260 µM
CC[C@H]1OC(=O)[C@H](C)[C@@H](O[C@H]2C[C@@](C)(OC)[C@@H](O)[C@H](C)O2)[C@H](C)[C@@H](O[C@@H]2O[C@H](C)C[C@H](N(C)C)[C@H]2O)[C@](C)(O)C[C@@H](C)CN(C(=O)NCc2ccccc2)[C@H](C)[C@@H](O)[C@]1(C)O | 12 µM | 1.2 µM (≈ 1.04 µg/mL) | 222 µM
CC[C@H]1OC(=O)[C@H](C)[C@@H](O[C@H]2C[C@@](C)(OC)[C@@H](O)[C@H](C)O2)[C@H](C)[C@@H](O[C@@H]2O[C@H](C)C[C@H](N(C)C)[C@H]2O)[C@](C)(O)C[C@@H](C)/C(=N\OCc2ccccc2)[C@H](C)[C@@H](O)[C@]1(C)O | 1.4 µM | 0.04 µM (≈ 0.0336 µg/mL) | 3 µM
CC[C@H]1OC(=O)[C@H](C)[C@@H](O[C@H]2C[C@@](C)(OC)[C@@H](O)[C@H](C)O2)[C@H](C)[C@@H](O[C@@H]2O[C@H](C)C[C@H](N(C)C)[C@H]2O)[C@](C)(OC)C[C@@H](C)CN(C(=O)NCc2ccccc2)[C@H](C)[C@@H](O)[C@]1(C)O | 16 µM | 1.5 µM (≈ 1.32 µg/mL) | 62 µM
C=CCN1C[C@H](C)C[C@@](C)(O)[C@H](O[C@@H]2O[C@H](C)C[C@H](N(C)C)[C@H]2O)[C@@H](C)[C@H](O[C@H]2C[C@@](C)(OC)[C@@H](O)[C@H](C)O2)[C@@H](C)C(=O)O[C@H](CC)[C@@](C)(O)[C@H](O)[C@H]1C | 13 µM | 0.3 µM (≈ 0.233 µg/mL) | 103 µM
CCNC(=O)N1C[C@H](C)C[C@@](C)(OC)[C@H](O[C@@H]2O[C@H](C)C[C@H](N(C)C)[C@H]2O)[C@@H](C)[C@H](O[C@H]2C[C@@](C)(OC)[C@@H](O)[C@H](C)O2)[C@@H](C)C(=O)O[C@H](CC)[C@@](C)(O)[C@H](O)[C@H]1C | 59 µM | 10 µM (≈ 8.2 µg/mL) | 409 µM
CCCN1C[C@H](C)C[C@@](C)(O)[C@H](O[C@@H]2O[C@H](C)C[C@H](N(C)C)[C@H]2O)[C@@H](C)[C@H](O[C@H]2C[C@@](C)(OC)[C@@H](O)[C@H](C)O2)[C@@H](C)C(=O)O[C@H](CC)[C@@](C)(O)[C@H](O)[C@H]1C | 16 µM | 0.6 µM (≈ 0.466 µg/mL) | 139 µM
C=CCN1C[C@H](C)C[C@@](C)(OC)[C@H](O[C@@H]2O[C@H](C)C[C@H](N(C)C)[C@H]2O)[C@@H](C)[C@H](O[C@H]2C[C@@](C)(OC)[C@@H](O)[C@H](C)O2)[C@@H](C)C(=O)O[C@H](CC)[C@@](C)(O)[C@H](O)[C@H]1C | 13 µM | 0.8 µM (≈ 0.631 µg/mL) | 84 µM
CCNC(=O)N1C[C@H](C)C[C@@](C)(O)[C@H](O[C@@H]2O[C@H](C)C[C@H](N(C)C)[C@H]2O)[C@@H](C)[C@H](O[C@H]2C[C@@](C)(OC)[C@@H](O)[C@H](C)O2)[C@@H](C)C(=O)O[C@H](CC)[C@@](C)(O)[C@H](O)[C@H]1C | 85 µM | 10 µM (≈ 8.06 µg/mL) | 480 µM
CC[C@H]1OC(=O)[C@H](C)[C@@H](O[C@H]2C[C@@](C)(OC)[C@@H](O)[C@H](C)O2)[C@H](C)[C@@H](O[C@@H]2O[C@H](C)C[C@H](N(C)C)[C@H]2O)[C@](C)(OC)C[C@@H](C)CN(C)[C@H](C)[C@@H](O)[C@]1(C)O | 89 µM | 5 µM (≈ 3.82 µg/mL) | 454 µM
CCCN1C[C@H](C)C[C@@](C)(OC)[C@H](O[C@@H]2O[C@H](C)C[C@H](N(C)C)[C@H]2O)[C@@H](C)[C@H](O[C@H]2C[C@@](C)(OC)[C@@H](O)[C@H](C)O2)[C@@H](C)C(=O)O[C@H](CC)[C@@](C)(O)[C@H](O)[C@H]1C | 20 µM | 1.2 µM (≈ 0.949 µg/mL) | 106 µM
C=CCO[C@]1(C)C[C@@H](C)CN(C(=O)NCC)[C@H](C)[C@@H](O)[C@](C)(O)[C@@H](CC)OC(=O)[C@H](C)[C@@H](O[C@H]2C[C@@](C)(OC)[C@@H](O)[C@H](C)O2)[C@H](C)[C@H]1O[C@@H]1O[C@H](C)C[C@H](N(C)C)[C@H]1O | 33 µM | 5 µM (≈ 4.23 µg/mL) | 90 µM
CC[C@H]1OC(=O)[C@H](C)[C@@H](O[C@H]2C[C@@](C)(OC)[C@@H](O)[C@H](C)O2)[C@H](C)[C@@H](O[C@@H]2O[C@H](C)C[C@H](N(C)C)[C@H]2O)[C@](C)(O)C[C@@H](C)CN[C@H](C)[C@@H](O)[C@]1(C)O | 65 µM | 1.2 µM (≈ 0.882 µg/mL) | 386 µM
C=CCO/N=C1\[C@H](C)C[C@@](C)(O)[C@H](O[C@@H]2O[C@H](C)C[C@H](N(C)C)[C@H]2O)[C@@H](C)[C@H](O[C@H]2C[C@@](C)(OC)[C@@H](O)[C@H](C)O2)[C@@H](C)C(=O)O[C@H](CC)[C@@](C)(O)[C@H](O)[C@H]1C | 2.7 µM | 0.04 µM (≈ 0.0316 µg/mL) | 16 µM
CCCO/N=C1\[C@H](C)C[C@@](C)(O)[C@H](O[C@@H]2O[C@H](C)C[C@H](N(C)C)[C@H]2O)[C@@H](C)[C@H](O[C@H]2C[C@@](C)(OC)[C@@H](O)[C@H](C)O2)[C@@H](C)C(=O)O[C@H](CC)[C@@](C)(O)[C@H](O)[C@H]1C | 1.6 µM | 0.04 µM (≈ 0.0316 µg/mL) | 7 µM
C=CCO[C@]1(C)C[C@@H](C)CN(C(=O)NCc2ccccc2)[C@H](C)[C@@H](O)[C@](C)(O)[C@@H](CC)OC(=O)[C@H](C)[C@@H](O[C@H]2C[C@@](C)(OC)[C@@H](O)[C@H](C)O2)[C@H](C)[C@H]1O[C@@H]1O[C@H](C)C[C@H](N(C)C)[C@H]1O | 6 µM | 1.5 µM (≈ 1.36 µg/mL) | 28 µM
C=CCO[C@]1(C)C[C@@H](C)CN(CCC)[C@H](C)[C@@H](O)[C@](C)(O)[C@@H](CC)OC(=O)[C@H](C)[C@@H](O[C@H]2C[C@@](C)(OC)[C@@H](O)[C@H](C)O2)[C@H](C)[C@H]1O[C@@H]1O[C@H](C)C[C@H](N(C)C)[C@H]1O | 15 µM | 10 µM (≈ 8.17 µg/mL) | 42 µM

— ChEMBL document CHEMBL1772948, “Chemistry and biology of macrolide antiparasitic agents” (J Med Chem, 2011)
